Screening results deposited in PubChem by several laboratories.
G6PDH CS – L. mesenteroides G6PDH inhibitors, counter-screen for G6PDH-coupled screening assays, biochemical, Leuconostoc mesenteroides enzyme. Purified L. mesenteroides G6PDH, diaphorase/resazurin coupled fluorescence, 45 min. inhibition, % at 5 µM. 200,000 compounds, 0.12% hits
PfG6PD inh – PfG6PD enzyme inhibitors, primary screen, biochemical, fluorescence intensity, uHTS | glucose-6-phosphate dehydrogenase-6-phosphogluconolactonase (Plasmodium falciparum 3D7) | PfGluPho enzyme, NADPH resazurin-diaphorase fluorescence | inhibition, % at 20 µM | 350,000 compounds, 0.78% hits | AID 504690, 2011;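 active = inhibition reaching at least a set limit at 20 µM in the primary screen, cut at about 59% in these data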
Redox H2O2 prof – compounds producing H2O2 with reducing agent – biochemical, NIH compound library profiling, artefact control for MLSCN library redox annotation, primary screen | DTT-dependent redox cycling H2O2, phenol red/HRP absorbance; 100% = 100 µM peroxide control, 0% = buffer | activation, % at 10 µM | 200,000 compounds, 0.03% hits | AID 878, 2007;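 active = activation of at least 50% relative to the plate's high and low controls in the primary single-dose screen; inactive = activation below 50%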;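 note: compound incubated with DTT at 0.8 mM final as the reducing agent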
Diaph act CS – compounds boosting diaphorase resazurin reduction – biochemical, uHTS, resorufin fluorescence, counter-screen for diaphorase-coupled primary assays, primary screen. Diaphorase/resazurin coupled assay, 16 min; stronger effect = higher value; 1 = vehicle wells, 0 = NADH-free wells. activation factor at 20 µM. 190,000 compounds, 0.005% hits;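 active = diaphorase activity raised at least twofold by the compound at 20 µM; inactive = activation factor below 2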
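test system = bacterial diaphorase enzyme (C. kluyveri) | quantity = enzyme 0.07 U/mL final | reagent = NADH substrate 0.114 mM plus resazurin dye 0.1 mM, final | incubation = 16 min enzyme reaction, ambient temperature | buffer or medium = HEPES pH 7.4 buffer with MgCl2 and Tween 20 | signal = fluorescence of resorufin, 544 nm excitation, 590 nm emission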
Diaphorase inh – diaphorase inhibitors and chemical oxidizers, primary screen, counter-screen for diaphorase-coupled primary assays, biochemical, uHTS, resorufin fluorescence; diaphorase resazurin-to-resorufin fluorescence, NADH, 16 min; bacterial (C. kluyveri) enzyme, not human; inhibition, % at 20 µM; 190,000 compounds, 0.69% hits; AID 1217, 2008;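 active = primary screen inhibition at 20 µM above a set limit, cut at about 50% in these data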
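material = Clostridium kluyveri diaphorase enzyme | amount = 0.14 U/mL diaphorase, enzyme working solution | schedule = incubation 16 min, room temperature | detection = fluorescence of resorufin formed from resazurin, Ex 544/Em 590 nm | benchmarks = positive control minus NADH, DMSO neutral control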
Lmaj promast – Leishmania major promastigote growth inhibition, primary screen; inhibition, % at 10 µM; AID 1063, 2008; Leishmania major promastigotes, resazurin fluorescence viability; 200,000 compounds, 9% hits;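 note: promastigotes grown with compound for 44 hours at 28 °C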
Each line names hits and unclear results; the compound was inactive in the other large screens. The entries come from a sample that favours hits as a whole. Cut-off read from the data, not from the text of the source, unless noted: active = inhibition above about 50%; inactive = the rest.

Cc1cc(C(=O)CCl)c(C)n1-c1cccc([N+](=O)[O-])c1	Lmaj promast 101
O=C(CN1CCN(S(=O)(=O)c2ccccc2F)CC1)N1CCc2ccccc2C1	none (no result: G6PDH CS, Redox H2O2 prof, Diaph act CS, Diaphorase inh, Lmaj promast)
Cc1cccc(N(C(=O)C(F)(F)F)C(C(=O)NC2CCCCC2)c2cccs2)c1 (stereo not drawn)	none
CC(C)C(=O)Nc1cccc(S(=O)(=O)c2cccc(NC(=O)C(C)C)c2)c1	Lmaj promast 66
COc1ccc(S(=O)(=O)N2CCOCC2)cc1NC(=O)CCCSc1ccccc1	none (no result: G6PDH CS, Redox H2O2 prof, Diaph act CS, Diaphorase inh, Lmaj promast)
Cc1ccc(C(=O)N2CCCC(c3nc4c(nnn4Cc4ccccc4)c(=O)[nH]3)C2)cc1 (stereo not drawn)	none
CN1CCN(CC(O)(c2ccc(Cl)cc2)c2ccc(Cl)cc2)CC1	Lmaj promast 53
COc1cccc(-c2c(C(=O)N/N=C/c3sccc3C)nnn2-c2nonc2N)c1	PfG6PD inh 91 (no result: G6PDH CS, Redox H2O2 prof, Diaph act CS, Diaphorase inh, Lmaj promast)
COc1ccc(CCNC(=O)c2cc(C)oc2C)cc1OC	none (no result: G6PDH CS, Redox H2O2 prof, Diaph act CS, Diaphorase inh, Lmaj promast)
CSc1ccccc1N1CCN(C(=O)Nc2ccc3c(c2)NC(=O)CO3)CC1	none
CCOc1c(OC(C)=O)ccc(/C=C/c2ccc3cccc(OC(C)=O)c3n2)c1[N+](=O)[O-]	none
CCS(=O)(=O)c1ccc(C(=O)NC2CC2)c(Cl)c1Cl	none
O=C(NCc1ccccn1)c1ccccc1OCc1ccccc1Cl	none (no result: G6PDH CS, Redox H2O2 prof, Diaph act CS, Diaphorase inh, Lmaj promast)
CC(C)(C)n1nnnc1C(c1cccnc1)N1CCN(c2ccccc2)CC1 (stereo not drawn)	Lmaj promast 78.5
CC(=O)Nc1ccc(S(=O)(=O)N2c3ccccc3C(C)=CC2(C)C)cc1	Lmaj promast 100.0
O=C(C[n+]1cc(-c2ccc(F)cc2)n2c1CCC2)N1c2ccccc2Sc2ccccc21	Lmaj promast 91
O=C(CSc1nnc2ccccn12)Nc1nsc(-c2ccccc2)n1	none
Oc1ccc(Nc2nc3ccccc3nc2Nc2ccc(O)cc2)cc1	Lmaj promast 92
CC1CC(C)CN(C(=O)COC(=O)CNC(=O)C23CC4CC(CC(C4)C2)C3)C1 (stereo not drawn)	none (no result: G6PDH CS, Redox H2O2 prof, Diaph act CS, Diaphorase inh, Lmaj promast)
COc1ccc(-n2c(-c3ccc(Cl)cc3)c[n+]3c2CCc2ccccc2-3)cc1	Lmaj promast 100
Cc1nn(Cc2ccc(Cl)cc2)c(C)c1NC(=O)c1cc(-c2ccc3c(c2)OCO3)on1	none
COc1ccc(N2CCN(C(c3ccccc3OC)c3nnnn3C3CCCC3)CC2)cc1 (stereo not drawn)	Lmaj promast 59
COc1ccc(S(=O)(=O)N2CCN(Cc3ccc4c(c3)OCO4)CC2)cc1F	none (no result: G6PDH CS, Redox H2O2 prof, Diaph act CS, Diaphorase inh, Lmaj promast)
CCOc1ccc2nc(NCCNC(=S)NCCCN(C)C)c(C#N)cc2c1	Lmaj promast 56
COc1ccccc1OCC#CCNC1CCCCC1C (stereo not drawn)	Lmaj promast 78
O=C(CN1C(=O)CNC1=O)Nc1ccc(Cl)cc1	none (no result: G6PDH CS, Redox H2O2 prof, Diaph act CS, Diaphorase inh, Lmaj promast)
COc1cc(-c2nc(-c3ccc4c(c3)-c3ccccc3S4(=O)=O)c(-c3ccccc3)[nH]2)cc(OC)c1OC	Lmaj promast 99
CC(C)[C@H](NC(=O)c1ccc(Cl)c([N+](=O)[O-])c1)C(=O)NCc1ccc(Cl)cc1Cl	Lmaj promast 52.5
COc1ccc(-n2c(N)c(C(=O)Nc3c(C)n(C)n(-c4ccccc4)c3=O)c3nc4ccccc4nc32)cc1	none (no result: G6PDH CS, Redox H2O2 prof, Diaph act CS, Diaphorase inh, Lmaj promast)
O=C(NNc1c2ccccc2nc2ccccc12)c1ccccc1O	none
CCOC(=O)C1=CN(c2cccc(F)c2)C=C(C(=O)OCC)C1c1cc(OC)c(O)c([N+](=O)[O-])c1	none
O=C(O)c1cccc(S(=O)(=O)N2CCN(Cc3ccc4c(c3)OCO4)CC2)c1	none (no result: G6PDH CS, Redox H2O2 prof, Diaph act CS, Diaphorase inh, Lmaj promast)
CCNC(=S)N1CCN(c2ccc([N+](=O)[O-])cc2)CC1	none
